# ERAP1 HTS inh: human ERAP1 aminopeptidase inhibitors, primary screen, biochemical, single point, plate reader | recombinant ERAP1, Leu-AMC fluorescence, 60 min | inhibition, % at 10.7 µM | Endoplasmic reticulum aminopeptidase 1 (Homo sapiens), Q9NZ08 | actives 0.15% (n = 340,000);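 active = mean replicate inhibition of at least 30%, or all replicates individually reaching that 30% level; inactive = mean below 30% and not every replicate reaching it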;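 note: 0% = neutral control wells and 100% = L-leucinethiol positive control wells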
# F508del corr: F508del CFTR correction, initial screen, CFBE line, single point; CFBE cells, YFP halide quenching; stimulated with forskolin plus potentiator P3; % fluorescence drop versus neutral controls; actives 0.36% (n = 350,000); AID 720511, 2013; activity (quench increase), % at 7.58 µM;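 active = mean added fluorescence quench of at least 8% versus neutral control, with both replicates also reaching 8%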;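 note: cells transiently co-express mutant CFTR-F508del with the halide-sensitive YFP; corrector assay measuring rescue of mutant channel to the surface after 24 h compound exposure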
# S100A4 MyoIIA: inhibitors of S100A4-myosin IIA peptide binding, primary screen, biochemical, fluorescence polarization, TAMRA-MyoIIA peptide; actives 0.14% (n = 360,000); inhibition, % at 10.7 µM; AID 652163, 2013; Protein S100-A4 (Homo sapiens), P26447;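 active = mean inhibition of at least 70% across replicates, with every replicate also reaching that level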
#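 Material: S100A4 monomer protein / Buffer or medium: 50 mM HEPES pH 7.2, 10 mM CaCl2, 100 mM KCl / Times: 5 min incubation before reading / Benchmarks: neutral control DMSO, positive control TFP / Reagent: labelled myosin peptide probe, 5 nM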
# SIRT5 block: SIRT5 desuccinylase inhibitors, primary screen, biochemical, fluorescence imaging, single point, set 5; NAD-dependent protein deacylase sirtuin-5, mitochondrial (Homo sapiens), Q9NXA8; Purified SirT5, succinyl-peptide AMC, trypsin-coupled fluorescence; inhibition, % at 15 µM; actives 1.1% (n = 330,000); in the data active = inhibition above about 15%
# Ecoli rRNA inh: reduced GFP signal of wild-type E. coli, primary screen, bacterial rRNA inhibitor project, GFP/RFP fluorescence, OD600, single point; E. coli WT GFP vs humanized-ribosome RFP mutants, 24 h; stronger effect = lower value; DMSO median 0, no signal -100; GFP signal change (wild-type ribosome), % (no concentration beside the values); actives 1.6% (n = 350,000); AID 720706, 2013;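 active = significant combined selectivity score with lowered wild-type GFP, culture density cut under 30%, mutant RFP and density less affected; inactive = any of these conditions unmet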
# * hit, by the source's call; / = no result shown; ! = not active in a repeat. Most compounds without a hit are left out; they make up all but 3.1% or so of the library.
SMILES,ERAP1 HTS inh,F508del corr,S100A4 MyoIIA,SIRT5 block,Ecoli rRNA inh
COc1ccccc1C=NNC(=O)c1ccccc1OCCOc1ccccc1,-0.2,-0.4,-1.8,-2.6,-31.1*
CCCC#Cc1cnc2c(c1)C(=O)N([C@H](C)CO)C[C@@H](C)[C@H](CN(C)C(=O)C1CCC1)O2,2.6,-0.2,-11.7,1.8,0.4
CN(C)Cc1cn(CC[C@@H]2CC[C@H](NC(=O)Cc3cccnc3)[C@H](CO)O2)nn1,0.4,-0.1,-2.4,-2.7,1.5
O=C(Nc1cc(F)ccc1F)N1CC(=O)N2[C@H](C1)[C@H](c1ccc(C#CC3CCCCC3)cc1)[C@@H]2CO,-1.1,0.0,5.7,18.5*,3.9
Cc1ccc(S(=O)(=O)Nc2ccc3c(c2)C(=O)N([C@@H](C)CO)C[C@@H](C)[C@H](CN(C)S(=O)(=O)c2cccs2)OCCCC[C@@H](C)O3)cc1,1.3,-4.1,-0.6,6.1,-3.2
Cc1cc(C)c2nc(N3C(=O)C(O)=C(C(=O)c4ccco4)C3c3ccc(O)cc3)sc2c1 (stereo not given),3.0,1.2,6.3,17.4*,-7.7
Cc1noc(NC(=O)c2cccc(C(F)(F)F)c2)c1Cl,-4.1,-2.6,-8.8,1.0,-47.9*
CCOC(=O)c1ccc2c(c1)nc(SCC(=O)N1CCOCC1)n2CC,2.2,2.8,3.8,-6.2,-39.0*
C/C(=N\NC(=O)COc1ccccc1-c1ccccc1)c1cccnc1,-5.4,-1.9,-1.1,10.4,-39.6*
O=C(Oc1cccc(OC(=O)c2ccco2)c1)c1ccco1,-0.7,-2.8,-0.7,4.0,-22.9*
O=C(O)c1ccccc1NS(=O)(=O)c1ccc2ccccc2c1,-15.2,3.0,-4.5,6.5,-49.6
C[C@H](CO)N1C[C@H](C)[C@H](CN(C)Cc2ccncc2)Oc2c(NC(=O)Nc3cccc4ccccc34)cccc2C1=O,-2.7,-1.8,6.9,6.2,0.3
Cc1ccc(S(=O)(=O)Nc2ccc3c(c2)C(=O)N([C@@H](C)CO)C[C@H](C)[C@@H](CN(C)S(=O)(=O)c2ccc(F)cc2)OCCCC[C@@H](C)O3)cc1,1.9,0.9,-7.9,14.8,0.7
O=C(N/N=C\c1c(O)ccc2ccccc12)c1ccc(O)cc1,-5.6,-6.6,0.5,4.3,-34.2
C[C@@H]1CN([C@H](C)CO)C(=O)CCCn2nncc2CO[C@@H]1CN(C)C(=O)CCCN(C)C,-2.6,-1.5,-3.4,-3.3,0.2
CC1C(=O)Nc2ccccc2N1C(=O)c1ccc(Cl)c(Cl)c1 (stereo not given),-2.8,-2.2,4.1,10.5,-26.8*
CCCNC(=O)Nc1ccc2c(c1)C(=O)N(C)C[C@H](OC)[C@@H](C)CN(C(=O)C1CCCCC1)[C@H](C)CO2,0.3,-1.8,-6.5,5.5,2.1
Cc1c(/C=N/O)c2ccccn2c1C(=O)c1ccc(F)cc1,-0.7,-1.1,-7.3,-0.9,-27.5*
C[C@@H]1CCCCO[C@H](CN(C)C(=O)Cc2ccccc2)[C@@H](C)CN([C@H](C)CO)C(=O)c2cc(NS(=O)(=O)c3cn(C)cn3)ccc2O1,-0.5,0.6,1.4,24.5*,-2.6
Cc1cc(C)cc(NC(=O)Cn2nnc(C(=O)NCc3ccccc3Cl)c2N)c1,0.9,-0.6,-6.1,-0.2,1.9
COc1cc2c(c(OC)c1OC)-c1ccc(N(C)CC(OC)OC)c(=O)cc1[C@@H](NC(C)=O)CC2,6.1,3.5,-15.8,-2.7,14.6
Cc1noc(C)c1S(=O)(=O)Nc1ccc2c(c1)C(=O)N([C@@H](C)CO)C[C@@H](C)[C@H](CN(C)Cc1ccc(C(F)(F)F)cc1)OCCCC[C@@H](C)O2,0.6,-1.7,1.4,16.9*,3.8
C[C@H]1CN([C@@H](C)CO)C(=O)c2cc(NC(=O)Cc3cn(C)c4ccccc34)ccc2O[C@@H]1CN(C)S(=O)(=O)c1cccs1,-0.1,-0.4,-11.1,5.0,-5.2
CC1CC(OCC(O)CN2CCOCC2)CC(C)(C)C1 (stereo not given),-0.6,/,1.1,/,10.4
CN1C(=O)c2cc(NC(=O)Nc3ccc(F)cc3)ccc2OC[C@H]2O[C@H](CC(=O)NC3CCC3)CC[C@@H]21,-3.1,0.4,-18.6,0.4,3.1
SMILES,ERAP1 HTS inh,F508del corr,S100A4 MyoIIA,SIRT5 block,Ecoli rRNA inh
C[C@@H](NC(=O)C[C@@H]1CC[C@H]2[C@@H](COC[C@H](O)CN2C)O1)c1ccccc1,-0.9,1.7,1.7,5.1,3.7
CCCNC(=O)N1C[C@H](C)[C@H](OC)CN(C)C(=O)c2cc(NS(=O)(=O)CC(F)(F)F)ccc2OC[C@H]1C,-1.5,0.8,1.5,1.1,0.5
Cc1noc(C)c1S(=O)(=O)Nc1ccc2c(c1)C(=O)N([C@@H](C)CO)C[C@@H](C)[C@@H](CN(C)C(=O)CCC(F)(F)F)OCCCC[C@@H](C)O2,-4.0,-0.5,-1.4,3.7,-1.9
C[C@@H]1CN([C@@H](C)CO)C(=O)Cc2cc(NC(=O)CCCN(C)C)ccc2O[C@@H]1CN(C)S(=O)(=O)c1ccccc1,/,-0.4,/,/,4.3
Cc1noc(C)c1S(=O)(=O)N(C)C[C@@H]1Oc2ccc(NC(=O)Cn3cnnn3)cc2C(=O)N([C@@H](C)CO)C[C@@H]1C,0.1,-1.3,4.7,23.1*,0.6
Cc1noc(C)c1NC(=O)N(C)C[C@H]1OCCCC[C@@H](C)Oc2ccc(NC(=O)Nc3cccc4ccccc34)cc2C(=O)N([C@@H](C)CO)C[C@H]1C,/,-1.4,/,/,-15.5*
CCCc1cn(CC[C@@H]2CC[C@H](NC(=O)C3CCCCC3)[C@@H](CO)O2)nn1,0.2,-1.3,7.1,15.7*,0.7
Cc1ccc(C(=O)CSc2nnnn2Cc2ccccc2)cc1C,/,1.1,-4.0,-4.9,-27.8*
CC(C)[C@H]1COCc2cn(nn2)CCC[C@H](C)C(=O)N1,/,/,/,/,6.5
C[C@H]1CN([C@@H](C)CO)S(=O)(=O)c2ccc(/C=C/c3ccccc3)cc2O[C@H]1CN(C)C(=O)NC1CCCC1,-1.0,3.2,-6.7,19.1*,-6.2
COc1ccc(/C=N\NC(=O)c2ccccc2F)cc1COc1ccc(F)cc1F,-1.7,2.6,1.7,-0.8,-3.8
C[C@H](CO)N1C[C@H](C)[C@@H](CN(C)Cc2ccc3c(c2)OCO3)Oc2ccc(NC(=O)Nc3cccc4ccccc34)cc2CC1=O,-3.9,1.4,6.3,3.3,0.1
Cc1cc(NS(=O)(=O)c2ccc(NC(=O)c3c(F)c(F)c(F)c(F)c3F)cc2)nc(C)n1,-2.0,0.8,-8.4,-1.2,1.0
O=S(=O)(CCSc1nc2ccccc2o1)c1nc2ccccc2s1,-2.1,-0.7,3.1,-0.6,-32.0*!
COc1cccc(S(=O)(=O)Nc2ccc3c(c2)OC[C@@H](C)N(Cc2cc(F)ccc2F)C[C@@H](C)[C@H](OC)CN(C)C3=O)c1,0.4,0.0,5.3,20.0*,-2.9
COCCn1c(N)c(N(Cc2ccccc2)C(=O)C2=COCCO2)c(=O)[nH]c1=O,57.7*,2.6,-1.9,-3.2,10.2
O=c1oc2ccccc2c(Nc2ccccc2O)c1[N+](=O)[O-],7.7,-3.9,-5.7,16.9*,9.9

# Assay outcomes deposited in PubChem by Broad Institute.
